Source: ChEMBL document CHEMBL1128473, “[(Biaryloxy)alkyl]isoxazoles: picornavirus inhibitors” (J Med Chem, 1995)
≈ marks a conversion by molar mass, not a printed value. One block for each molecule: values may come before it.

How the values were obtained:
Assay type in all cases: functional
Human rhinovirus sp. [1] = assay: Concentration inhibiting 50% of the serotypes tested to 50% of the viral concentration of untreated controls following 72 hr of exposure
How it was run: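 Tissue culture infectious dose (TCID50) assay against a panel of 10 human rhinovirus serotypes. For each serotype, the viral concentration was compared with untreated controls after 72 h of compound exposure. MIC50 is the compound concentration at which half of the serotypes tested are reduced to 50% of the untreated-control viral concentration.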

Human rhinovirus sp. [2] = assay: Minimum inhibitory concentration on HRV serotype 38
Human rhinovirus sp. [3] = assay: Minimum inhibitory concentration on HRV serotype 39
Human rhinovirus sp. [4] = assay: Minimum inhibitory concentration on HRV serotype 49
Human rhinovirus sp. [5] = assay: Minimum inhibitory concentration on HRV serotype 46
Human rhinovirus sp. [6] = assay: Minimum inhibitory concentration on HRV serotype 62
Human rhinovirus sp. [7] = assay: Minimum inhibitory concentration on HRV serotype 90
How it was run: (§1)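 Tested in a tissue culture infectious dose (TCID50) assay with 72 h compound exposure. Activity is read as the concentration that holds virus to 50% of the titer of untreated controls.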

Human rhinovirus sp. [8] = assay: Minimum inhibitory concentration on HRV serotype 71
Human rhinovirus sp. [9] = assay: Minimum inhibitory concentration on HRV serotype 66
Human rhinovirus sp. [10] = assay: Minimum inhibitory concentration on HRV serotype 64
Human rhinovirus sp. [11] = assay: Minimum inhibitory concentration on HRV serotype 73
Human rhinovirus sp. [12] = assay: Minimum inhibitory concentration on HRV serotype 32
Human rhinovirus sp. [13] = assay: Minimum inhibitory concentration on HRV serotype 80; how it was run: as §1
Human rhinovirus sp. [14] = assay: Minimum inhibitory concentration on HRV serotype 88; how it was run: as §1
Human rhinovirus sp. [15] = assay: Minimum inhibitory concentration on HRV serotype 1A
Human rhinovirus sp. [16] = assay: Minimum inhibitory concentration on HRV serotype 57
Human rhinovirus sp. [17] = assay: Minimum inhibitory concentration on HRV serotype 85; how it was run: as §1
Human rhinovirus sp. [18] = assay: Minimum inhibitory concentration on HRV serotype 44
Human rhinovirus sp. [19] = assay: Minimum inhibitory concentration on HRV serotype 67
Human rhinovirus sp. [20] = assay: Minimum inhibitory concentration on HRV serotype 47
Human rhinovirus sp. [21] = assay: Minimum inhibitory concentration on HRV serotype 35
Human rhinovirus sp. [22] = assay: Minimum inhibitory concentration on HRV serotype 50
Human rhinovirus sp. [23] = assay: Minimum inhibitory concentration on HRV serotype 16
Human rhinovirus sp. [24] = assay: Minimum inhibitory concentration on HRV serotype 20
Human rhinovirus sp. [25] = assay: Minimum inhibitory concentration on HRV serotype 36
Human rhinovirus sp. [26] = assay: Minimum inhibitory concentration on HRV serotype 23
Human rhinovirus sp. [27] = assay: Minimum inhibitory concentration on HRV serotype 25
Human rhinovirus sp. [28] = assay: Minimum inhibitory concentration on HRV serotype 34
Human rhinovirus sp. [29] = assay: Minimum inhibitory concentration on HRV serotype 76; how it was run: as §1
Human rhinovirus sp. [30] = assay: Minimum inhibitory concentration on HRV serotype 78; how it was run: as §1
Human rhinovirus sp. [31] = assay: Minimum inhibitory concentration on HRV serotype 1B
Human rhinovirus sp. [32] = assay: Minimum inhibitory concentration on HRV serotype 11
Human rhinovirus sp. [33] = assay: Minimum inhibitory concentration on HRV serotype 9; how it was run: as §1
Human rhinovirus sp. [34] = assay: Minimum inhibitory concentration on HRV serotype 51
Human rhinovirus sp. [35] = assay: Minimum inhibitory concentration on HRV serotype 68
Human rhinovirus sp. [36] = assay: Minimum inhibitory concentration on HRV serotype 22
Human rhinovirus sp. [37] = assay: Minimum inhibitory concentration on HRV serotype 63
Human rhinovirus sp. [38] = assay: Minimum inhibitory concentration on HRV serotype 21
Human rhinovirus sp. [39] = assay: Minimum inhibitory concentration on HRV serotype 89; how it was run: as §1
Human rhinovirus sp. [40] = assay: Minimum inhibitory concentration on HRV serotype 96; how it was run: as §1
Human rhinovirus sp. [41] = assay: Minimum inhibitory concentration on HRV serotype 15
Human rhinovirus sp. [42] = assay: Minimum inhibitory concentration on HRV serotype 81; how it was run: as §1
Human rhinovirus sp. [43] = assay: Minimum inhibitory concentration on HRV serotype 43
Human rhinovirus sp. [44] = assay: Minimum inhibitory concentration on HRV serotype 79; how it was run: as §1
Human rhinovirus sp. [45] = assay: Minimum inhibitory concentration on HRV serotype 83; how it was run: as §1
Human rhinovirus sp. [46] = assay: Minimum inhibitory concentration on HRV serotype 56
Human rhinovirus sp. [47] = assay: Minimum inhibitory concentration on HRV serotype 28
Human rhinovirus sp. [48] = assay: Minimum inhibitory concentration on HRV serotype 58
Human rhinovirus sp. [49] = assay: Minimum inhibitory concentration on HRV serotype 2
Human rhinovirus sp. [50] = assay: Minimum inhibitory concentration on HRV serotype 100
Human rhinovirus sp. [51] = assay: Minimum inhibitory concentration on HRV serotype 24
Human rhinovirus sp. [52] = assay: Minimum inhibitory concentration on HRV serotype 19
Human rhinovirus sp. [53] = assay: Minimum inhibitory concentration on HRV serotype 84; how it was run: as §1
Human rhinovirus sp. [54] = assay: Minimum inhibitory concentration on HRV serotype 30
Human rhinovirus sp. [55] = assay: Minimum inhibitory concentration on HRV serotype 75
Human rhinovirus sp. [56] = assay: Minimum inhibitory concentration on HRV serotype 53
Human rhinovirus sp. [57] = assay: Minimum inhibitory concentration on HRV serotype 40
Human rhinovirus sp. [58] = assay: Minimum inhibitory concentration on HRV serotype 55
Human rhinovirus sp. [59] = assay: Minimum inhibitory concentration on HRV serotype 33
Human rhinovirus sp. [60] = assay: Minimum inhibitory concentration on HRV serotype 82; how it was run: as §1
Human rhinovirus sp. [61] = assay: Minimum inhibitory concentration on HRV serotype T39; how it was run: as §1
Human rhinovirus sp. [62] = assay: Minimum inhibitory concentration on HRV serotype 29
Human rhinovirus sp. [63] = assay: Minimum inhibitory concentration on HRV serotype 92; how it was run: as §1
Human rhinovirus sp. [64] = assay: Minimum inhibitory concentration on HRV serotype 7
Human rhinovirus sp. [65] = assay: Minimum inhibitory concentration on HRV serotype 61

SMILES: Cc1cc(CCCOc2c(C)cc(-c3cccc(C#N)c3)cc2C)on1
MIC50 (Human rhinovirus sp. [1]): > 8.9 µM

SMILES: Cc1cc(CCCOc2c(C)cc(-c3cccc(CO)c3)cc2C)on1
MIC50 (Human rhinovirus sp. [1]): 0.23 µM (≈ 0.0808 µg/mL)

SMILES: Cc1cc(CCCOc2c(C)cc(-c3cccc([N+](=O)[O-])c3)cc2C)on1
MIC50 (Human rhinovirus sp. [1]): 0.35 µM (≈ 0.128 µg/mL)

SMILES: Cc1cc(CCCCCOc2c(Cl)cc(C3=NCCO3)cc2Cl)on1 [WIN-54954]
MIC (Human rhinovirus sp. [2]): 0.078 µg/mL (≈ 0.204 µM) | MIC (Human rhinovirus sp. [3]): 0.347 µg/mL (≈ 0.905 µM) | MIC (Human rhinovirus sp. [4]): 0.16 µg/mL (≈ 0.417 µM) | MIC (Human rhinovirus sp. [5]): 0.143 µg/mL (≈ 0.373 µM) | MIC (Human rhinovirus sp. [6]): 0.115 µg/mL (≈ 0.3 µM) | MIC (Human rhinovirus sp. [7]): 0.191 µg/mL (≈ 0.498 µM) | MIC (Human rhinovirus sp. [8]): 0.018 µg/mL (≈ 0.047 µM) | MIC (Human rhinovirus sp. [9]): 0.069 µg/mL (≈ 0.18 µM) | MIC (Human rhinovirus sp. [10]): 0.497 µg/mL (≈ 1.3 µM) | MIC (Human rhinovirus sp. [11]): 0.242 µg/mL (≈ 0.631 µM) | MIC (Human rhinovirus sp. [12]): 0.269 µg/mL (≈ 0.702 µM) | MIC (Human rhinovirus sp. [13]): 0.124 µg/mL (≈ 0.324 µM) | MIC (Human rhinovirus sp. [14]): 0.084 µg/mL (≈ 0.219 µM) | MIC (Human rhinovirus sp. [15]): 0.419 µg/mL (≈ 1.09 µM) | MIC (Human rhinovirus sp. [16]): 0.156 µg/mL (≈ 0.407 µM) | MIC (Human rhinovirus sp. [17]): 0.043 µg/mL (≈ 0.112 µM) | MIC (Human rhinovirus sp. [18]): 0.119 µg/mL (≈ 0.31 µM) | MIC (Human rhinovirus sp. [19]): 0.169 µg/mL (≈ 0.441 µM) | MIC (Human rhinovirus sp. [20]): 0.015 µg/mL (≈ 0.0391 µM) | MIC (Human rhinovirus sp. [21]): 0.036 µg/mL (≈ 0.0939 µM) | MIC (Human rhinovirus sp. [22]): 0.47 µg/mL (≈ 1.23 µM) | MIC (Human rhinovirus sp. [23]): 0.639 µg/mL (≈ 1.67 µM) | MIC (Human rhinovirus sp. [24]): 0.037 µg/mL (≈ 0.0965 µM) | MIC (Human rhinovirus sp. [25]): 0.073 µg/mL (≈ 0.19 µM) | MIC (Human rhinovirus sp. [26]): 0.451 µg/mL (≈ 1.18 µM) | MIC (Human rhinovirus sp. [27]): 0.072 µg/mL (≈ 0.188 µM) | MIC (Human rhinovirus sp. [28]): 0.072 µg/mL (≈ 0.188 µM) | MIC (Human rhinovirus sp. [29]): 0.102 µg/mL (≈ 0.266 µM) | MIC50 (Human rhinovirus sp. [1]): 0.78 µM (≈ 0.299 µg/mL) | MIC (Human rhinovirus sp. [30]): 0.081 µg/mL (≈ 0.211 µM) | MIC (Human rhinovirus sp. [31]): 0.105 µg/mL (≈ 0.274 µM) | MIC (Human rhinovirus sp. [32]): 0.102 µg/mL (≈ 0.266 µM) | MIC (Human rhinovirus sp. [33]): 0.187 µg/mL (≈ 0.488 µM) | MIC (Human rhinovirus sp. [34]): 0.033 µg/mL (≈ 0.0861 µM) | MIC (Human rhinovirus sp. [35]): 0.032 µg/mL (≈ 0.0835 µM) | MIC (Human rhinovirus sp. [36]): 0.027 µg/mL (≈ 0.0704 µM) | MIC (Human rhinovirus sp. [37]): 0.101 µg/mL (≈ 0.264 µM) | MIC (Human rhinovirus sp. [38]): 0.031 µg/mL (≈ 0.0809 µM) | MIC (Human rhinovirus sp. [39]): 0.034 µg/mL (≈ 0.0887 µM) | MIC (Human rhinovirus sp. [40]): 0.091 µg/mL (≈ 0.237 µM) | MIC (Human rhinovirus sp. [41]): 0.49 µg/mL (≈ 1.28 µM) | MIC (Human rhinovirus sp. [42]): 0.416 µg/mL (≈ 1.09 µM) | MIC (Human rhinovirus sp. [43]): 0.283 µg/mL (≈ 0.738 µM) | MIC (Human rhinovirus sp. [44]): 0.028 µg/mL (≈ 0.0731 µM) | MIC (Human rhinovirus sp. [45]): 0.018 µg/mL (≈ 0.047 µM) | MIC (Human rhinovirus sp. [46]): 0.099 µg/mL (≈ 0.258 µM) | MIC (Human rhinovirus sp. [47]): 0.116 µg/mL (≈ 0.303 µM) | MIC (Human rhinovirus sp. [48]): 0.028 µg/mL (≈ 0.0731 µM) | MIC (Human rhinovirus sp. [49]): 0.058 µg/mL (≈ 0.151 µM) | MIC (Human rhinovirus sp. [50]): 0.025 µg/mL (≈ 0.0652 µM) | MIC (Human rhinovirus sp. [51]): 0.175 µg/mL (≈ 0.457 µM) | MIC (Human rhinovirus sp. [52]): 0.178 µg/mL (≈ 0.464 µM) | MIC (Human rhinovirus sp. [53]): > 3 µg/mL | MIC (Human rhinovirus sp. [54]): 0.156 µg/mL (≈ 0.407 µM) | MIC (Human rhinovirus sp. [55]): 0.157 µg/mL (≈ 0.41 µM) | MIC (Human rhinovirus sp. [56]): 0.355 µg/mL (≈ 0.926 µM) | MIC (Human rhinovirus sp. [57]): 0.053 µg/mL (≈ 0.138 µM) | MIC (Human rhinovirus sp. [58]): 0.02 µg/mL (≈ 0.0522 µM) | MIC (Human rhinovirus sp. [59]): 0.107 µg/mL (≈ 0.279 µM) | MIC (Human rhinovirus sp. [60]): 0.245 µg/mL (≈ 0.639 µM) | MIC (Human rhinovirus sp. [61]): 0.299 µg/mL (≈ 0.78 µM) | MIC (Human rhinovirus sp. [62]): 0.295 µg/mL (≈ 0.77 µM) | MIC (Human rhinovirus sp. [63]): 0.002 µg/mL (≈ 0.00522 µM) | MIC (Human rhinovirus sp. [64]): 0.035 µg/mL (≈ 0.0913 µM) | MIC (Human rhinovirus sp. [65]): 0.127 µg/mL (≈ 0.331 µM)

SMILES: Cc1cc(CCCOc2c(C)cc(-c3ccc([N+](=O)[O-])cc3)cc2C)on1
MIC50 (Human rhinovirus sp. [1]): 0.76 µM (≈ 0.278 µg/mL)

SMILES: Cc1cc(CCCOc2c(C)cc(-c3ccc(C#N)cc3)cc2C)on1
MIC50 (Human rhinovirus sp. [1]): 0.26 µM (≈ 0.0901 µg/mL)

The next lines start with the values.

MIC50 (Human rhinovirus sp. [1]): 0.23 µM (≈ 0.0808 µg/mL)
SMILES: COc1cccc(-c2cc(C)c(OCCCc3cc(C)no3)c(C)c2)c1

MIC50 (Human rhinovirus sp. [1]): 1.7 µM (≈ 0.662 µg/mL)
SMILES: Cc1cc(CCCOc2c(C)cc(-c3ccc(C(F)(F)F)cc3)cc2C)on1

MIC50 (Human rhinovirus sp. [1]): 0.16 µM (≈ 0.0572 µg/mL)
SMILES: Cc1cc(CCCOc2c(C)cc(-c3ccc(F)c(F)c3)cc2C)on1

MIC50 (Human rhinovirus sp. [1]): 0.28 µM (≈ 0.0984 µg/mL)
SMILES: COc1ccc(-c2cc(C)c(OCCCc3cc(C)no3)c(C)c2)cc1
